DENV2 CPE = inhibitors of DENV2 cytopathic effect, primary screen, cell-based, plate reader, single concentration; DENV2-infected cells, cytopathic effect rescue; CPE inhibition, % at 9.99 µM; hit rate 1.7% among 350,000; in the data active means CPE inhibition above about 20%, passing the limit was not always enough; inconclusive means no clear call, values can overlap the other calls; tested in BHK-21 cells
FN deposition inh = inhibitors of fibronectin matrix deposition, primary screen, AH1F cells, Alexa488-fibronectin fluorescence, plate reader; hit rate 0.086% among 350,000; inhibition, % at 12.6 µM; AH1F fibroblasts, overnight; AID 743247, 2014;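 active means mean inhibition across replicates of 30% or more, regardless of how many single replicates reach that level; inconclusive means mean under 30% yet at least half of replicates reach 30%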
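material = AH1F fibroblast monolayer depositing Alexa488-labelled fibronectin into matrix | amount = 10000 AH1F cells/well | buffer or medium = DMEM plus 2% serum, read in PBS | incubation = 1 h cell adhesion before compound, then overnight fibronectin incubation | detection = fluorescence at 485 nm excitation, 525 nm emission | evaluation = percent inhibition as loss of matrix-bound fibronectin fluorescence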
Xi reactivation = activators of inactive X chromosome reactivation, primary screen, imaging, XiGFP fibroblasts, GFP high-content imaging, set 2; XiGFP mouse fibroblasts, % GFP-positive cells imaging, 3 d; cells co-treated with 5-aza-dC sensitizer; scaled so ellipticine positive control = 100%; activation, % at 7.58 µM; hit rate 0.055% among 360,000;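 active means mean normalized replicate activation at least 10% and every replicate at or above 10%; inconclusive means only one of the two criteria met; inactive means mean below 10% and not all replicates reach 10%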
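System: 68-5-11 XiGFP fibroblast line | Buffer or medium: DMEM containing 5-aza-dC | Compound: Single point | Times: Compounds 3 days, fix/stain 15 min at room temperature | Benchmarks: Positive control ellipticine, 6 µM final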
SIRT5 block = SIRT5 desuccinylase inhibitors, primary screen, biochemical, fluorescence imaging, single point, set 5; NAD-dependent protein deacylase sirtuin-5, mitochondrial (Homo sapiens), Q9NXA8; Purified SirT5, succinyl-peptide AMC, trypsin-coupled fluorescence; inhibition, % at 15 µM; hit rate 1.1% among 330,000; in the data active means inhibition above about 15%; inconclusive means no clear call, values can overlap the other calls
Target sequence (Q9NXA8 whole entry, looked up): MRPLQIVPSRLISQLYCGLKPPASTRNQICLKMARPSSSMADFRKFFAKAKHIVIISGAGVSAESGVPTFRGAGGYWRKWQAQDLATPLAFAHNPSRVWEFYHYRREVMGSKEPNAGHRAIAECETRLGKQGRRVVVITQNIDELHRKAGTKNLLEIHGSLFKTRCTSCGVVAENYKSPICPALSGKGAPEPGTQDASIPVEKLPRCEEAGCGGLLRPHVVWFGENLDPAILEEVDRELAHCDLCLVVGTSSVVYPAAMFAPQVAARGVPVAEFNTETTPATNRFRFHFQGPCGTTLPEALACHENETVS
FGF22 binding = binders of human FGF22 protein, primary screen, FGF22 synaptogenesis inhibitor project, biophysical, thermal shift, single point. Fibroblast growth factor 22 (Homo sapiens), Q9HCT0. recombinant FGF22 thermal shift, SYPRO orange fluorescence; percent of sucrose octasulfate shift, DMSO zero. activity (Tm shift, normalised), % at 9.99 µM. hit rate 1.5% among 340,000. AID 651658, 2012;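 active means mean Tm shift, scaled 0 neutral to 100 positive control, at about 1.3% or above, every replicate too, limit read from the data; inconclusive means no clear call, values can overlap the other calls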
Target sequence (Q9HCT0 whole entry, looked up): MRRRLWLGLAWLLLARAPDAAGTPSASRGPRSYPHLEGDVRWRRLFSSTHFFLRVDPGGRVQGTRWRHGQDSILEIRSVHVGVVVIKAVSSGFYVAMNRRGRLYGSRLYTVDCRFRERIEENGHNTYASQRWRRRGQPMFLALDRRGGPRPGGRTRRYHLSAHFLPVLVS
ARNT-TACC3 inh = disruptors of ARNT/TACC3 protein interaction, primary screen, biochemical, AlphaScreen, single concentration; AlphaScreen His-ARNT PAS-B/GST-TACC3 binding, luminescence; TACC3 fragment carries E629A point mutation; inhibition, % at 9.99 µM; hit rate 0.66% among 390,000;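 active means mean inhibition of replicates at least 50% and at least half of replicates each reaching 50%; inconclusive means half or more replicates reach 50% but mean below 50%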
Large screens that a line does not name were inactive; ! = not confirmed by another sample. The list is not random: actives were taken first. Their share in the collection is about 3.8%.

O=C(C[C@H]1CC[C@H](NS(=O)(=O)c2ccc(F)cc2)[C@H](CO)O1)N1CCC(Cc2ccccc2)CC1	none (no result: FN deposition inh)
CCCC(=O)N1CC2(CCN(C(=O)Nc3cccc(F)c3)CC2)c2c(n(C)c3cc(OC)ccc23)[C@@H]1CO	none (no result: FN deposition inh, SIRT5 block, ARNT-TACC3 inh)
C[C@@H]1CN([C@@H](C)CO)C(=O)c2cc(C3=CCCCC3)cnc2O[C@H]1CN(C)S(C)(=O)=O	none (no result: DENV2 CPE, FN deposition inh, SIRT5 block, FGF22 binding, ARNT-TACC3 inh)
COc1cc(/C=N/NC(=O)C(=O)NCC2CCCO2)ccc1OCC(=O)N1CCOCC1 (configuration not stated)	FGF22 binding 44
CCOc1cc(CNCCN2CCOCC2)ccc1OCc1ccccc1Cl	DENV2 CPE 29
C[C@H](CO)N1C[C@H](C)[C@H](CN(C)C(=O)Nc2ccccc2)OCCCC[C@H](C)Oc2ccc(NC(=O)c3ccccc3)cc2C1=O	none
CCN(CC)C(=O)COc1ccc2oc(-c3ccco3)cc(=O)c2c1	FGF22 binding 44 (no result: DENV2 CPE)
COc1ccc(-c2sc3cc4c(cc3c2C#Cc2cncn2C)OCO4)cc1	DENV2 CPE 34 (no result: SIRT5 block)
CC(C)NC(=O)N(C)C[C@@H]1OCCCC[C@@H](C)Oc2ccc(NC(=O)CCC(F)(F)F)cc2C(=O)N([C@@H](C)CO)C[C@H]1C	none
CCN1C(=O)[C@H]2[C@@H](c3ccc(-c4cccc(Cl)c4)c(OC)c3)N[C@@](CC(C)C)(C(=O)OC)[C@H]2C1=O	SIRT5 block 25
Cc1ccc(NC(=O)C(=O)NCC2CCCN2S(=O)(=O)c2cccs2)cc1 (configuration not stated)	DENV2 CPE 37.8
C[C@@H]1CN([C@H](C)CO)C(=O)c2cccc(N(C)C)c2O[C@@H]1CN(C)S(=O)(=O)c1ccccc1	none
CCC(=O)N1[C@H](C(=O)NC2CCC2)[C@@H](CO)[C@@H]2Cn3c(ccc(C4=CCCC4)c3=O)[C@@H]21	none
CCN(Cc1ccncc1)C(=O)CCc1nnc(CCc2ccc(OC)cc2)o1	FGF22 binding 44 (no result: ARNT-TACC3 inh)
Cc1ccc2cccc(Oc3ncnc4sc(C)c(C)c34)c2n1	FGF22 binding 43
C[C@@H]1CCCCO[C@@H](CN(C)Cc2ccc(C(F)(F)F)cc2)[C@@H](C)CN([C@@H](C)CO)C(=O)c2cc(NS(=O)(=O)c3ccc(F)cc3)ccc2O1	none
Cc1cc(C)c2c(N)c(C(=O)c3ccc(Br)cc3)oc2n1	DENV2 CPE 46
Cc1noc(C)c1NC(=O)N[C@@H]1CC[C@H](CCNC(=O)C2CCOCC2)O[C@@H]1CO	none (no result: FN deposition inh)
Cc1sc2nc(N3CCOCC3)[nH]c(=O)c2c1-c1ccccc1	SIRT5 block 31
C[C@H](CO)N1C[C@H](C)[C@@H](CN(C)C(=O)Nc2cccc3ccccc23)Oc2ccc(NC(=O)Cc3cn(C)c4ccccc34)cc2CC1=O	none
C[C@H](CO)N1C[C@H](C)[C@H](CN(C)S(=O)(=O)c2ccc(F)cc2)Oc2cc(C#Cc3ccc(F)cc3)ccc2S1(=O)=O	SIRT5 block 27
CN(C)C(=O)c1cccc(-c2cccc(-c3nc(C(=O)N4CCCCC4)cc4c3[C@@H](CCO)N([S@](=O)C(C)(C)C)C4)c2)c1	none (no result: SIRT5 block)
COc1ccc2[nH]c3c(c2c1)CCN1C(=O)N([C@@H](C)C(=O)NC2CCCCC2C)C(=O)[C@]31C (some centres not stated)	DENV2 CPE 48 (no result: FN deposition inh, Xi reactivation, SIRT5 block)
CCC(=O)Nc1ccc2c(c1)OC[C@H](C)N(Cc1ccccc1OC)C[C@H](C)[C@H](OC)CN(C)C2=O	none
Cc1ccccc1S(=O)(=O)NNC(=O)C(=O)NNc1ccccn1	ARNT-TACC3 inh 70 (no result: DENV2 CPE, FN deposition inh, Xi reactivation, SIRT5 block, FGF22 binding)
COCC(=O)Nc1ccc2c(c1)OC[C@@H](C)N(C(=O)c1ccncc1)C[C@@H](C)[C@H](OC)CN(C)C2=O	DENV2 CPE 32
Cc1oc(-c2ccccc2F)nc1CS(=O)CC(=O)NCc1ccccn1 (configuration not stated)	FGF22 binding 44
O=C(C[C@H]1C[C@@H]2c3cc(NC(=O)c4ccc5c(c4)OCO5)ccc3O[C@@H]2[C@@H](CO)O1)NCc1ccccn1	none (no result: FN deposition inh, ARNT-TACC3 inh)
Cc1cc(C)n2c(Nc3ccc4c(c3)OCCO4)c(CC(C)C)nc2n1	DENV2 CPE 46 (no result: ARNT-TACC3 inh)
CCC(=O)N1CC[C@@H]2[C@@H](CO)Nc3ccc(C#Cc4cccnc4)cc3[C@@H]21	SIRT5 block 18.9
Cc1cccc(-c2ccc(C3[C@@H]4CN(C(=O)C5CCCCC5)C[C@H]3N4)cc2)c1 (some centres not stated)	none (no result: SIRT5 block, ARNT-TACC3 inh)
O=C(NCc1nc2ccccc2[nH]1)C1=C[C@H](C2CCCCC2)C[C@H](OCc2ccc(CO)cc2)O1	DENV2 CPE 21!
O=C(O)c1ccc(OCc2ccc(C(=O)O)o2)cc1	none
CCN1CCN(C(=O)/C(C#N)=C/c2ccc(OC(F)F)cc2)CC1	SIRT5 block 18 (no result: DENV2 CPE)
C[C@H]1CN([C@@H](C)CO)C(=O)c2cccc(NS(=O)(=O)c3ccccc3)c2O[C@@H]1CN(C)Cc1ccncc1	none (no result: FN deposition inh)
CCOc1ccccc1NC(=O)C1CCN(c2ccc(S(=O)(=O)N3CCCC3)cc2)CC1	SIRT5 block 17 (no result: FN deposition inh, Xi reactivation)
O=C(N[C@@H]1CC[C@H](CCNC(=O)C2CCCCC2)O[C@@H]1CO)c1ccncc1	none
CC(=O)c1cc(-c2ccc(F)cc2)n(CCC(=O)NC(C)(C)C)c1C	SIRT5 block 20 (no result: ARNT-TACC3 inh)
COc1ccccc1NC(=O)N[C@H]1CC[C@H](CCn2cc(-c3ccccc3)nn2)O[C@H]1CO	none (no result: FN deposition inh)
Cn1nnc2cc(NC(=O)Nc3ccccc3F)ccc21	none (no result: ARNT-TACC3 inh)
O=C(Nc1cccc(S(=O)(=O)N2CCCCCC2)c1)c1ccc2ccccc2n1	DENV2 CPE 22
CO[C@H](CN(C)S(=O)(=O)c1cccc(Cl)c1)[C@H](C)CN(C(=O)Nc1ccccc1F)[C@H](C)CO	none
C[C@@H]1CN([C@H](C)CO)C(=O)c2cc(NS(=O)(=O)c3cn(C)cn3)ccc2O[C@@H](C)CCCCO[C@@H]1CN(C)C	none
COC(=O)Cc1nnn2c1[C@H](C)[C@@H](OC)c1ccc(C(F)(F)F)cc1-2	none (no result: SIRT5 block, ARNT-TACC3 inh)

Source: PubChem BioAssay
